Data: ChEMBL document CHEMBL1143913, “Pyrimidinone-peptoid hybrid molecules with distinct effects on molecular chaperone function and cell proliferation” (Bioorg Med Chem, 2008)

Tests used:
[1] = test system: Saccharomyces cerevisiae; assay: Inhibition of yeast Hsp70 ATPase assessed as ATP hydrolysis relative to control
Outline: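 Purified yeast Hsp70 (Ssa1p) was pre-bound to ATP and run as a single-turnover assay, so that only the hydrolysis step is measured. Compound (300 µM) or DMSO was added at 0 s, and that time was set to zero. Results from multiple experiments were averaged, kinetics were fitted, and the value is the fold change in hydrolysis versus DMSO.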

[2] = test system: Saccharomyces cerevisiae; assay: Inhibition of SV40 T antigen-stimulated Hsp70 ATPase in yeast assessed as ATP hydrolysis relative to control
Outline: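 Yeast Ssa1p was pre-bound to ATP and run as a single-turnover assay with purified SV40 TAg (0.4 µM). Compound (300 µM) or DMSO was added at 60 s, and that time was set to zero. Runs were averaged over multiple experiments, kinetics were fitted, and the value is the fold change in TAg-stimulated ATP hydrolysis versus DMSO.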

[3] = test system: SK-BR-3; assay: Antiproliferative activity against human SK-BR3 cells after 96 hrs by MTS assay; format: functional; conditions: SK-BR-3, 96 h
Outline: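 Cells were kept in exponential growth in DMEM with 10% FBS, 1% penicillin and 1% glutamine, seeded at 4,000 per well and grown 48 h, with a time-zero plate counted. They were then exposed for 72 h to DMSO (1 v/v) or a concentration range in quadruplicate. Cell number was read by MTS/N-methylphenazine methylsulfate absorbance at 490 minus 630 nm. GI50 is relative to DMSO over the 72 h or 96 h period, and values above 50 µM are given as >50.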

Row | SMILES | Fold change [1] | Fold change [2] | GI50 [3] [µM]
1 | CCCCCCN(C(=O)CCCCCN1C(=O)NC(c2ccc3ccccc3c2)C(C(=O)OCc2ccccc2)=C1C)C(C(=O)NCCCC)c1ccc(OCC(=O)OC)c(C(=O)OC)c1 (centres undefined) | 1 | -1.1 | 10
2 | CC1=C(C(=O)OCc2ccccc2)C(c2ccc(-c3ccccc3)cc2)NC(=O)N1CCCCCC(=O)O (centres undefined) | 1.1 | -3.5 | > 50
3 | CCCCCCN(C(=O)CCCCCN1C(=O)NC(c2ccc(-c3ccccc3)cc2)C(C(=O)OCc2ccccc2)=C1C)C(C(=O)NCCCC)c1ccc(O)cc1 (centres undefined) | 11.8 | 9.2 | > 50
4 | CCCCCCN(C(=O)CCCCCN1C(=O)NC(c2ccc(-c3ccccc3)cc2)C(C(=O)OCc2ccccc2)=C1C)C(C(=O)NCCCC)c1cccc(C(=O)OC)c1 (centres undefined) | 3.7 | -2 | > 50
5 | CCCCCCN(C(=O)CCCCCN1C(=O)NC(c2ccc([N+](=O)[O-])cc2)C(C(=O)OCc2ccccc2)=C1C)C(C(=O)NCCCC)c1ccc(OCC(=O)OC)c(C(=O)OC)c1 (centres undefined) | 1 | -1.1 | 6.9
6 | CCCCCCN(C(=O)CCCCCN1C(=O)NC(c2ccc(-c3ccccc3)cc2)C(C(=O)OCc2ccccc2)=C1C)C(C(=O)NCCCC)c1ccc(-c2ccccc2)cc1 (centres undefined) | 9.9 | 6 | > 50
7 | CCCCCCN(C(=O)CCCCCN1C(=O)NC(c2ccc(C(C)(C)C)cc2)C(C(=O)OCc2ccccc2)=C1C)C(C(=O)NCCCC)c1ccc(OCC(=O)OC)c(C(=O)OC)c1 (centres undefined) | 1.2 | -5.2 | 29
8 | CCCCCCN(C(=O)CCCCCN1C(=O)NC(c2ccc(-c3ccccc3)cc2)C(C(=O)OCc2ccccc2)=C1C)C(C)C(=O)NCCCC (centres undefined) | 1.6 | 1 | > 50
9 | CC1=C(C(=O)OCc2ccccc2)C(c2ccc(C(C)(C)C)cc2)NC(=O)N1CCCCCC(=O)O (centres undefined) | 1 | -3.5 | > 50
10 | CCCCCCN(C(=O)CCCCCN1C(=O)NC(c2ccc(C3CCCCC3)cc2)C(C(=O)OCc2ccccc2)=C1C)C(C(=O)NCCCC)c1ccc(OCC(=O)OC)c(C(=O)OC)c1 (centres undefined) | 2.2 | -1.6 | 42
11 | CCCCCCN(C(=O)CCCCCN1C(=O)NC(c2ccc(-c3ccccc3)cc2)C(C(=O)OCc2ccccc2)=C1C)C(C(=O)NCCCC)c1ccccn1 (centres undefined) | 4.2 | 5.5 | > 50
12 | CCCCCCN(C(=O)CCCCCN1C(=O)NC(c2ccc(-c3ccccc3)cc2)C(C(=O)OCc2ccccc2)=C1C)C(C(=O)NCCCC)c1ccc(OCC(=O)O)c(C(=O)O)c1 (centres undefined) | 1.1 | -2.2 | > 50
13 | CC1=C(C(=O)OCc2ccccc2)C(C2CC2)NC(=O)N1CCCCCC(=O)O (centres undefined) | 1.1 | 1 | > 50
14 | CCCCNC(=O)C(c1ccc(-c2ccccc2)cc1)N(CCN1CCOCC1)C(=O)CCCCCN1C(=O)NC(c2ccc([N+](=O)[O-])cc2)C(C(=O)OCc2ccccc2)=C1C (centres undefined) | 2.3 | -5 | > 50
15 | COC(=O)CCCCCN1C(=O)NC(C2CC2)C(C(=O)OCc2ccccc2)=C1C (centres undefined) | 1.9 | 1 | > 50
16 | CCCCCCN(C(=O)CCCCCN1C(=O)NC(c2ccc(Cl)cc2)C(C(=O)OCc2ccccc2)=C1C)C(C(=O)NCCCC)c1ccc(OCC(=O)OC)c(C(=O)OC)c1 (centres undefined) | 1.3 | -5.1 | 16
17 | CCCCCCN(C(=O)CCCCCN1C(=O)NC(c2ccc(-c3ccccc3)cc2)C(C(=O)OCc2ccccc2)=C1C)C(C(=O)NCCCC)c1ccccc1 (centres undefined) | 3.2 | 1.1 | > 50
18 | COC(=O)CCCCCN1C(=O)NC(c2ccc(-c3ccccc3)cc2)C(C(=O)OCc2ccccc2)=C1C (centres undefined) | 2.6 | -1.2 | > 50
19 | CC1=C(C(=O)OCc2ccccc2)C(c2ccc([N+](=O)[O-])cc2)NC(=O)N1CCCCCC(=O)O (centres undefined) | 1.2 | 1.1 | > 50
20 | CC1=C(C(=O)OCc2ccccc2)C(c2ccc(C(F)(F)F)cc2)NC(=O)N1CCCCCC(=O)O (centres undefined) | 1.2 | 1.1 | > 50
21 | CCCCCCN(C(=O)CCCCCN1C(=O)NC(c2ccc(-c3ccccc3)cc2)C(C(=O)OCc2ccccc2)=C1C)C(C(=O)NCCCC)c1ccc(OCC(=O)OC)cc1 (centres undefined) | 1.1 | 1.2 | 48
22 | CCCCCCN(C(=O)CCCCCN1C(=O)NC(c2ccccc2-c2ccccc2)C(C(=O)OCc2ccccc2)=C1C)C(C(=O)NCCCC)c1ccc(OCC(=O)OC)c(C(=O)OC)c1 (centres undefined) | -1.1 | -4 | 17
23 | CCCCNC(=O)C(c1ccc(OCC(=O)OC)c(C(=O)OC)c1)N(CCC1=CCCCC1)C(=O)CCCCCN1C(=O)NC(c2ccc(-c3ccccc3)cc2)C(C(=O)OCc2ccccc2)=C1C (centres undefined) | 6.1 | -1.2 | 39
24 | CCCCNC(=O)C(c1ccc(OCC(=O)OC)c(C(=O)OC)c1)N(CCc1c[nH]c2ccccc12)C(=O)CCCCCN1C(=O)NC(c2ccc(-c3ccccc3)cc2)C(C(=O)OCc2ccccc2)=C1C (centres undefined) | 10.3 | -1.3 | > 50
25 | CC1=C(C(=O)OCc2ccccc2)C(c2ccc(C3CCCCC3)cc2)NC(=O)N1CCCCCC(=O)O (centres undefined) | 1.1 | -2.4 | > 50
26 | CCCCCCN(C(=O)CCCCCN1C(=O)NC(c2ccc(-c3ccccc3)cc2)C(C(=O)OCc2ccccc2)=C1C)C(C(=O)NCCCC)C1CCCCC1 (centres undefined) | 3.2 | 1.1 | > 50
27 | CC(=O)O[C@H]1C(=O)[C@@]2(C)[C@H]([C@H](OC(=O)c3ccccc3)[C@]3(O)C[C@H](OC(=O)[C@H](O)[C@@H](NC(=O)c4ccccc4)c4ccccc4)C(C)=C1C3(C)C)[C@]1(OC(C)=O)CO[C@@H]1C[C@@H]2O [PACLITAXEL] | – | – | 6.1

The next lines start with the values.

Row | Fold change [1] | Fold change [2] | GI50 [3] [µM] | SMILES
28 | 19.1 | 2.1 | > 50 | CCCCCCN(C(=O)CCCCCN1C(=O)NC(c2ccc(-c3ccccc3)cc2)C(C(=O)OCc2ccccc2)=C1C)C(C(=O)NCCCC)c1ccc(O)c(C(=O)OC)c1 (centres undefined)
29 | 2.3 | -1.7 | > 50 | COC(=O)CCCCCN1C(=O)NC(c2ccccc2)C(C(=O)OCc2ccccc2)=C1C (centres undefined)
30 | 1 | -5 | > 50 | CC1=C(C(=O)OCc2ccccc2)C(c2ccccc2-c2ccccc2)NC(=O)N1CCCCCC(=O)O (centres undefined)
31 | 1.5 | -1.1 | > 50 | CC1=C(C(=O)OCc2ccccc2)C(c2ccccc2)NC(=O)N1CCCCCC(=O)O (centres undefined)
32 | 1.1 | -1.5 | 6 | CCCCCCN(C(=O)CCCCCN1C(=O)NC(c2cccc([N+](=O)[O-])c2)C(C(=O)OCc2ccccc2)=C1C)C(C(=O)NCCCC)c1ccc(OCC(=O)OC)c(C(=O)OC)c1 (centres undefined)
33 | -1.1 | -1.4 | > 50 | CC1=C(C(=O)OCc2ccccc2)C(c2ccc3ccccc3c2)NC(=O)N1CCCCCC(=O)O (centres undefined)
34 | 1.3 | -1.6 | > 50 | CC1=C(C(=O)OCc2ccccc2)C(c2ccc(Cl)cc2)NC(=O)N1CCCCCC(=O)O (centres undefined)
35 | 1.2 | -2.1 | 6.3 | CCCCCCN(C(=O)CCCCCN1C(=O)NC(C2CCCCC2)C(C(=O)OCc2ccccc2)=C1C)C(C(=O)NCCCC)c1ccc(OCC(=O)OC)c(C(=O)OC)c1 (centres undefined)
36 | 1 | -4.8 | > 50 | CCCCCCN(C(=O)CCCCCN1C(=O)NC(c2ccc(C(F)(F)F)cc2)C(C(=O)OCc2ccccc2)=C1C)C(C(=O)NCCCC)c1ccc(OCC(=O)OC)c(C(=O)OC)c1 (centres undefined)
37 | -1.1 | -1.1 | 7.5 | CCCCNC(=O)C(c1ccc(OCC(=O)OC)c(C(=O)OC)c1)N(CCc1ccccn1)C(=O)CCCCCN1C(=O)NC(c2ccc(-c3ccccc3)cc2)C(C(=O)OCc2ccccc2)=C1C (centres undefined)
38 | 1.5 | -1.9 | 14 | CCCCNC(=O)C(c1ccc(OCC(=O)OC)c(C(=O)OC)c1)N(Cc1ccccc1)C(=O)CCCCCN1C(=O)NC(c2ccc(-c3ccccc3)cc2)C(C(=O)OCc2ccccc2)=C1C (centres undefined)
39 | 1 | -1.1 | 7.1 | CCCCNC(=O)C(c1ccc(OCC(=O)OC)c(C(=O)OC)c1)N(Cc1ccccn1)C(=O)CCCCCN1C(=O)NC(c2ccc(-c3ccccc3)cc2)C(C(=O)OCc2ccccc2)=C1C (centres undefined)
40 | 12.3 | 1.3 | 32 | CCCCNC(=O)C(c1ccc(OCC(=O)OC)c(C(=O)OC)c1)N(CCc1ccccc1)C(=O)CCCCCN1C(=O)NC(c2ccc(-c3ccccc3)cc2)C(C(=O)OCc2ccccc2)=C1C (centres undefined)
41 | 1 | 1.5 | > 50 | CC1=C(C(=O)OCc2ccccc2)C(C2CCCCC2)NC(=O)N1CCCCCC(=O)O (centres undefined)
42 | -1.1 | 1.1 | > 50 | CC1=C(C(=O)OCc2ccccc2)C(c2cccc([N+](=O)[O-])c2)NC(=O)N1CCCCCC(=O)O (centres undefined)
